ChEMBL document CHEMBL1121485, “Antiestrogens. Synthesis and evaluation of mammary tumor inhibiting activity of 1,1,2,2-tetraalkyl-1,2 -diphenylethanes” (1980)

Key:
Mus musculus [1] = organism: Mus musculus; assay: Inhibition of estrone-stimulated uterine growth in mice at 10 ug
[2] = biological target: T1, Estrogen receptor (Mus musculus) (UniProt O08537+P19785); assay: Uterotrophic effect in mice as uterus dry weight(mg) compared to body weight(g) at 0 ug/day dose; assay type: functional, tissue-based
T1 sequence (O08537 whole entry, looked up): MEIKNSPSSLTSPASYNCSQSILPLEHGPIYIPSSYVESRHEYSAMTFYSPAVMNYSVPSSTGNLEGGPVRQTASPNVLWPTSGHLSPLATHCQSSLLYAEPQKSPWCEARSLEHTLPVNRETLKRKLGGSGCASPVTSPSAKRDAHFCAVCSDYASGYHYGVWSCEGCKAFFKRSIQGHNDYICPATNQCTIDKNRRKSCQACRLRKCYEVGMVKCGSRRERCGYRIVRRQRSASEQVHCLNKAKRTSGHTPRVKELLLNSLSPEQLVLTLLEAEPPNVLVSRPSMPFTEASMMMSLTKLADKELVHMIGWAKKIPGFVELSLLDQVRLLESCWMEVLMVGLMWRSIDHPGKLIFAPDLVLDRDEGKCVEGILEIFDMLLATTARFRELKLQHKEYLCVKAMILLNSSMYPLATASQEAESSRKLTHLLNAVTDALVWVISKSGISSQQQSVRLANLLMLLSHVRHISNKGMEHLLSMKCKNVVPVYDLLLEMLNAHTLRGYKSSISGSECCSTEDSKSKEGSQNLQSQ
T1 sequence (P19785 whole entry, looked up): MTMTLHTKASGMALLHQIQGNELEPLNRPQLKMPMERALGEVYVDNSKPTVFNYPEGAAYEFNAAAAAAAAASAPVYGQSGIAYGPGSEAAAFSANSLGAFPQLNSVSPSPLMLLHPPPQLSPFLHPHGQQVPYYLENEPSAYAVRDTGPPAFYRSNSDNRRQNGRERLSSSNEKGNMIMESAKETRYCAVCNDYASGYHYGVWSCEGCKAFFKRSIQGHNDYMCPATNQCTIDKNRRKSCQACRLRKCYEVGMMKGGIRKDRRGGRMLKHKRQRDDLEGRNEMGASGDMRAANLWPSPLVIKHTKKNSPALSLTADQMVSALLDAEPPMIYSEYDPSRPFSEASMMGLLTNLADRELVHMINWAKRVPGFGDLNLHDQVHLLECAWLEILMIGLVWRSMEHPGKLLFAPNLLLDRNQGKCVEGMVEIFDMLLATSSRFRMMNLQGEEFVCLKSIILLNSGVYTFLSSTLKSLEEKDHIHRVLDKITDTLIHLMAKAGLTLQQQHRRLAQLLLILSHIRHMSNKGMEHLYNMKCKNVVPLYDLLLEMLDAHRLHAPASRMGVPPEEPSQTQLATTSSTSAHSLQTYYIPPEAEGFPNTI
In short: (§1)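 Mice aged 20 days at start, dosed sc once daily for 3 days (0.1 mL injections, arachis oil vehicle); vehicle-only control group. Killed 24 h after last dose; body weight recorded; uteri fixed in Bouin's solution 12 h, trimmed of connective tissue, washed with saturated alcoholic LiCl, dried 100 °C for 24 h, then weighed.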

[3] = biological target: T1, Estrogen receptor (Mus musculus); assay: Anti-uterotrophic effect in mice as uterus dry weight(mg) compared to body weight(g) at 500 ug/day dose; assay type: functional, tissue-based
In short: as §1

[4] = biological target: T1, Estrogen receptor (Mus musculus); assay: Uterotrophic effect in mice as uterus dry weight(mg) compared to body weight(g) at 50 ug/day dose; assay type: functional, tissue-based
In short: as §1

[5] = biological target: T1, Estrogen receptor (Mus musculus); assay: Uterotrophic effect in mice as uterus dry weight(mg) compared to body weight(g) at 2 ug/day dose; assay type: functional, tissue-based
In short: as §1

[6] = biological target: T1, Estrogen receptor (Mus musculus); assay: Uterotrophic effect in mice as uterus dry weight(mg) compared to body weight(g) at 250 ug/day dose; assay type: functional, tissue-based
In short: as §1

[7] = biological target: T1, Estrogen receptor (Mus musculus); assay: Anti-uterotrophic effect in mice as uterus dry weight(mg) compared to body weight(g) at 10 ug/day dose; assay type: functional, tissue-based
In short: as §1

[8] = biological target: T1, Estrogen receptor (Mus musculus); assay: Anti-uterotrophic effect in mice as uterus dry weight(mg) compared to body weight(g) at 100 ug/day dose; assay type: functional, tissue-based
In short: as §1

[9] = biological target: T1, Estrogen receptor (Mus musculus); assay: Uterotrophic effect in mice as uterus dry weight(mg) compared to body weight(g) at 10 ug/day dose; assay type: functional, tissue-based
In short: as §1

[10] = biological target: T1, Estrogen receptor (Mus musculus); assay: Anti-uterotrophic effect in mice as uterus dry weight(mg) compared to body weight(g) at 0 ug/day dose; assay type: functional, tissue-based
In short: as §1

Mus musculus [11] = organism: Mus musculus; assay: Inhibition of estrone-stimulated uterine growth in mice at 25 ug
[12] = biological target: T2, Estrogen receptor (Bos taurus) (UniProt Q9XSB5+P49884); assay: Association constant for Estrogen receptor; assay type: protein assay
[13] = biological target: T1, Estrogen receptor (Mus musculus); assay: Anti-uterotrophic effect in mice as uterus dry weight(mg) compared to body weight(g) at 25 ug/day dose; assay type: functional, tissue-based
In short: as §1

[14] = biological target: T2, Estrogen receptor (Bos taurus); assay: Ratio of association constants for estradiol and compound in estrogen receptor binding assay; assay type: protein assay
[15] = biological target: T2, Estrogen receptor (Bos taurus); assay: Relative binding affinity for Estrogen receptor compared to 17-beta-estradiol; assay type: protein assay
[16] = biological target: T1, Estrogen receptor (Mus musculus); assay: Uterotrophic effect in mice as uterus dry weight(mg) compared to body weight(g) at 100 ug/day dose; assay type: functional, tissue-based
In short: as §1

[17] = biological target: T1, Estrogen receptor (Mus musculus); assay: Uterotrophic effect in mice as uterus dry weight(mg) compared to body weight(g) at 5 ug/day dose; assay type: functional, tissue-based
In short: as §1

[18] = biological target: T1, Estrogen receptor (Mus musculus); assay: Uterotrophic effect in mice as uterus dry weight(mg) compared to body weight(g) at 25 ug/day dose; assay type: functional, tissue-based
In short: as §1

[19] = biological target: T1, Estrogen receptor (Mus musculus); assay: Uterotrophic effect in mice as uterus dry weight(mg) compared to body weight(g) at 500 ug/day dose; assay type: functional, tissue-based
In short: as §1

[20] = biological target: T1, Estrogen receptor (Mus musculus); assay: Uterotrophic effect in mice as uterus dry weight(mg) compared to body weight(g) at 1000 ug/day dose; assay type: functional, tissue-based
In short: as §1

Mus musculus [21] = organism: Mus musculus; assay: Inhibition of estrone-stimulated uterine growth in mice at 5 ug
[22] = biological target: T1, Estrogen receptor (Mus musculus); assay: Uterotrophic effect in mice as uterus dry weight(mg) compared to body weight(g) at 8 ug/day dose; assay type: functional, tissue-based
In short: as §1

Mus musculus [23] = organism: Mus musculus; assay: Inhibition of estrone-stimulated uterine growth in mice at 1000 ug
[24] = biological target: T1, Estrogen receptor (Mus musculus); assay: Anti-uterotrophic effect in mice as uterus dry weight(mg) compared to body weight(g) at 1000 ug/day dose; assay type: functional, tissue-based
In short: as §1

Mus musculus [25] = organism: Mus musculus; assay: Inhibition of estrone-stimulated uterine growth in mice at 100 ug
[26] = biological target: T1, Estrogen receptor (Mus musculus); assay: Anti-uterotrophic effect in mice as uterus dry weight(mg) compared to body weight(g) at 5 ug/day dose; assay type: functional, tissue-based
In short: as §1

[27] = biological target: T1, Estrogen receptor (Mus musculus); assay: Uterotrophic effect in mice as uterus dry weight(mg) compared to body weight(g) at 24 ug/day dose; assay type: functional, tissue-based
In short: as §1

Mus musculus [28] = organism: Mus musculus; assay: Inhibition of estrone-stimulated uterine growth in mice at 250 ug
[29] = biological target: T1, Estrogen receptor (Mus musculus); assay: Anti-uterotrophic effect in mice as uterus dry weight(mg) compared to body weight(g) at 250 ug/day dose; assay type: functional, tissue-based
In short: as §1

[30] = biological target: T1, Estrogen receptor (Mus musculus); assay: Uterotrophic effect in mice as uterus dry weight(mg) compared to body weight(g) at 80 ug/day dose; assay type: functional, tissue-based
In short: as §1

[31] = biological target: T1, Estrogen receptor (Mus musculus); assay: Anti-uterotrophic effect in mice as uterus dry weight(mg) compared to body weight(g) at 50 ug/day dose; assay type: functional, tissue-based
In short: as §1

Mus musculus [32] = organism: Mus musculus; assay: Inhibition of estrone-stimulated uterine growth in mice at 50 ug
Mus musculus [33] = organism: Mus musculus; assay: Inhibition of estrone-stimulated uterine growth in mice at 5 ug; remark: listed apart in the source
Mus musculus [34] = organism: Mus musculus; assay: Inhibition of estrone-stimulated uterine growth in mice at 2 ug
[35] = biological target: T1, Estrogen receptor (Mus musculus); assay: Anti-uterotrophic effect in mice as uterus dry weight(mg) compared to body weight(g) at 2 ug/day dose; assay type: functional, tissue-based
In short: as §1

[36] = biological target: T1, Estrogen receptor (Mus musculus); assay: Uterotrophic effect in mice as uterus dry weight(mg) compared to body weight(g) at 4 ug/day dose; assay type: functional, tissue-based
In short: as §1

[37] = biological target: T1, Estrogen receptor (Mus musculus); assay: Uterotrophic effect in mice as uterus dry weight(mg) compared to body weight(g) at 20 ug/day dose; assay type: functional, tissue-based
In short: as §1

Mus musculus [38] = organism: Mus musculus; assay: Inhibition of estrone-stimulated uterine growth in mice at 2.5 ug
[39] = biological target: T1, Estrogen receptor (Mus musculus); assay: Anti-uterotrophic effect in mice as uterus dry weight(mg) compared to body weight(g) at 2.5 ug/day dose; assay type: functional, tissue-based
In short: as §1

[40] = biological target: T1, Estrogen receptor (Mus musculus); assay: Uterotrophic effect in mice as uterus dry weight(mg) compared to body weight(g) at 2.5 ug/day dose; assay type: functional, tissue-based
In short: as §1

[41] = biological target: T1, Estrogen receptor (Mus musculus); assay: Uterotrophic effect in mice as uterus dry weight(mg) compared to body weight(g) at 240 ug/day dose; assay type: functional, tissue-based
In short: as §1

Mus musculus [42] = organism: Mus musculus; assay: Inhibition of estrone-stimulated uterine growth in mice at 500 ug

| Compound | Inhibition (Mus musculus [1]) [%] | Effect [2] | Effect [6] | Effect [7] | Effect [8] | Effect [10] | Inhibition (Mus musculus [11]) [%] | Ka [12] [M⁻¹] | Effect [13] | RAC [14] | RA [15] | Effect [16] | Effect [19] | Inhibition (Mus musculus [25]) [%] | Effect [26] | Effect [29] | also measured |
| --- | --- | --- | --- | --- | --- | --- | --- | --- | --- | --- | --- | --- | --- | --- | --- | --- | --- |
| CCC(C)(c1ccc(O)cc1)C(C)(CC)c1ccc(O)cc1 (stereo not given) | 10.4 | 15.4 | 50.1 | 34.6 | 38.2 | 14 | 13.1 | 1.8e+07 | 34 | 0.0025 | 0.0027 | – | – | – | – | – | Effect [3]: 42.2; Effect [4]: 39.1; Effect [5]: 24.6; Effect [9]: 34.7 |
| CC(C)(c1cc(O)cc(O)c1)C(C)(C)c1cc(O)cc(O)c1 | 11.7 | 9.6 | – | 30.6 | 40.4 | 11.3 | – | 290000 | – | 4e-05 | 4.3e-05 | 8.5 | 14.3 | – | – | – | Effect [3]: 38.9; Effect [17]: 9; Effect [18]: 9.4 |
| CC(C)(c1ccc(O)cc1)C(C)(C)c1ccc(O)cc1 | – | 9.2 | 13.3 | – | 19.4 | 11.2 | 45.4 | 7.3e+07 | 28 | 0.01 | 0.011 | – | – | 73.5 | 37.3 | 19.3 | Effect [20]: 14.3; Inhibition (Mus musculus [21]): 15.4%; Effect [22]: 10.6; Inhibition (Mus musculus [23]): 57.3%; Effect [24]: 24.4; Effect [27]: 15.7; Inhibition (Mus musculus [28]): 73.5%; Effect [30]: 15.8 |
| CCC(c1cccc(O)c1)C(CC)c1cccc(O)c1 (stereo not given) | – | – | – | – | – | – | – | 3.5e+08 | – | 0.048 | 0.052 | – | – | – | – | – | – |
| CC(C)(c1ccc(O)c(O)c1)C(C)(C)c1ccc(O)c(O)c1 | – | 9.6 | – | – | 28.4 | 15.7 | 21.5 | 4e+07 | 35 | 0.0056 | 0.006 | 10 | 12.5 | 45.5 | 38.6 | – | Effect [17]: 9.7; Effect [31]: 32.8; Effect [18]: 8.9; Inhibition (Mus musculus [32]): 30.4%; Inhibition (Mus musculus [33]): 6.8% |
| CCC(CC)(c1cccc(O)c1)C(CC)(CC)c1cccc(O)c1 | 23 | 15.4 | – | 32.8 | – | 15.6 | – | 2.8e+07 | 38 | 0.0039 | 0.0042 | 52.7 | 52.4 | – | – | 42.9 | Inhibition (Mus musculus [34]): 47%; Effect [35]: 27.4; Effect [36]: 23.1; Effect [37]: 35.8 |
| CC(=O)Oc1ccc(C(C)(C)C(C)(C)c2ccc(OC(C)=O)c(OC(C)=O)c2)cc1OC(C)=O | 13.3 | 11.4 | 14.2 | 37.8 | 41.6 | 12.6 | 13.5 | 1.5e+06 | 37.8 | 0.00021 | 0.00023 | – | – | 0.3 | – | – | Effect [4]: 13.6; Inhibition (Mus musculus [38]): 18.3%; Effect [9]: 13.8; Effect [39]: 36.4; Effect [40]: 13.8 |
| CCC(CC)(c1ccc(O)cc1)C(CC)(CC)c1ccc(O)cc1 | 10.3 | 9.2 | – | 34.6 | – | 14 | 2.2 | 4.8e+07 | 36.4 | 0.0046 | 0.005 | – | – | – | – | 43.2 | Inhibition (Mus musculus [34]): 24.6%; Effect [35]: 31.3; Effect [22]: 15.3; Effect [41]: 43.7; Effect [27]: 23.6; Effect [30]: 31.9 |
| CC(=O)Oc1cc(OC(C)=O)cc(C(C)(C)C(C)(C)c2cc(OC(C)=O)cc(OC(C)=O)c2)c1 | 14.4 | 11.4 | 11.3 | 37.5 | 41.3 | 12.6 | 9.1 | 480000 | 39 | 6.6e-05 | 7.1e-05 | – | – | 1.6 | – | – | Effect [4]: 14.1; Inhibition (Mus musculus [38]): 8.9%; Effect [9]: 12.1; Effect [39]: 39.1; Effect [40]: 11.1 |
| CC(C)(c1cccc(O)c1)C(C)(C)c1cccc(O)c1 | – | 9.2 | 14.6 | – | 20.4 | 11.2 | 43.2 | 6.7e+07 | 28.7 | 0.0093 | 0.01 | – | – | 70.3 | 33.9 | 19.4 | Effect [20]: 13.4; Effect [22]: 9.8; Inhibition (Mus musculus [23]): 60.5%; Effect [24]: 23.4; Effect [27]: 15.7; Inhibition (Mus musculus [28]): 73.6%; Inhibition (Mus musculus [33]): 26.5%; Effect [30]: 15.4 |
| CC(C)(c1ccc(F)c(O)c1)C(C)(C)c1ccc(F)c(O)c1 | – | 15.4 | – | – | 27.3 | 15.7 | 20.9 | 2.1e+07 | 35.2 | 0.0029 | 0.0031 | 16.7 | 21.4 | 53.1 | 36.1 | – | Effect [3]: 25.2; Effect [36]: 17.8; Inhibition (Mus musculus [42]): 61.5%; Effect [37]: 16.7; Inhibition (Mus musculus [33]): 17.2% |
